Calls of active or inactive are those of the source. The calls are words filed in the database; no cut-off is given here.

The term IC50 denotes the concentration that inhibits the measured activity by half.

For one experiment, the system named is Jurkat. The experiment in a line: Antiproliferative activity against human Jurkat cells at 45 uM. It is filed as functional, cell-based. The method, boiled down:
(§1)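 Proliferation of human cancer cell lines HCT-15 (colon) and Jurkat (T-cell lymphoma) was tested at a single concentration of 45 μM per compound.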

Experiment [1] concerns the target T1, Tyrosine-protein phosphatase non-receptor type 1 (Homo sapiens) (UniProt P18031).
T1 sequence (whole entry): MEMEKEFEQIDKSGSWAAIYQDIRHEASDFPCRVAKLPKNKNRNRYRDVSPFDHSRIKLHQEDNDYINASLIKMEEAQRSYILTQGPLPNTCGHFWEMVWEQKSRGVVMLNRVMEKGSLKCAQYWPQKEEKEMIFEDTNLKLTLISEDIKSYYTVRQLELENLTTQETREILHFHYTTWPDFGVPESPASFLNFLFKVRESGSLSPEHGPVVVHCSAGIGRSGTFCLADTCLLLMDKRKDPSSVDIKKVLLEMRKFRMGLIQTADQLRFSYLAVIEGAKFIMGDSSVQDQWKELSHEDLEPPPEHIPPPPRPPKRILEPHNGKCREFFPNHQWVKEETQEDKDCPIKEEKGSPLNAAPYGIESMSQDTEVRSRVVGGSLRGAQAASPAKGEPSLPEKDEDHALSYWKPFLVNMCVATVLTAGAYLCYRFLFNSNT
The experiment is described as follows: Inhibition of PTP1B (unknown origin) at 35 to 40 uM.

The subject of a further experiment is HCT-15. The experiment is described as follows: Antiproliferative activity against human HCT15 cells at 45 uM. It is filed as functional, cell-based. A digest of the protocol:
as §1

Experiment [2] has as its target T2, Tyrosine-protein phosphatase non-receptor type 1 (Homo sapiens, UniProt P18031).
T2 sequence (P18031 whole entry): T1 sequence (whole entry)
The experiment in a line: Inhibition of PTP1B (unknown origin).

Turning to `CC1=C[C@@H]2CC(C)(C)[C@H]1C[C@H](O)C1=CC(=O)O[C@@H]12` (relative stereo), the inhibition entry (in the experiment on Jurkat; in experiment [1]; in the experiment on HCT-15) was “inactive” throughout.
On to `CC1=C[C@@H]2CC(C)(C)[C@H]1C[C@H](O)c1ccoc12` (relative stereo), for which the inhibition entry (with Jurkat; in experiment [1]; in the experiment on HCT-15) was “inactive” in each case.
Regarding `CO[C@]12OC(=O)C=C1[C@@H](O)C[C@H]1C(C)=C[C@@H]2CC1(C)C` (relative stereo), the inhibition result (in the experiment on Jurkat; in experiment [1]; in the experiment with HCT-15) was “inactive” throughout.
In the case of `CC1=C[C@@H]2CC(C)(C)[C@H]1/C=C\c1ccoc12` (relative stereo) [REL-DEHYDROEURYSPONGIN A], the inhibition entry in the experiment with Jurkat and in the experiment on HCT-15 was “inactive” each time. This compound showed an IC50 in experiment [2] of 3.6 µM.
